Measurements collected from several papers.
Each line is one published result; the experiments were not run side by side.
Organism: Escherichia coli
Observed: microbial growth

Structure (SMILES)	method	cell line	strain	time	notes	MIC
O=C(Nc1ncc([N+](=O)[O-])s1)c1cc2ccccc2s1	–	–	–	–	–	< 50 µM
C[C@@H](O)[C@H]1C(=O)N2C(C(=O)O)=C(S[C@@H]3CN[C@H](C(=O)N(C)C)C3)[C@H](C)[C@H]12	broth dilution	–	ATCC35218	–	–	≤ 0.125 µg/mL
CNc1cccc2cc(C(=O)NCCc3cccc(C(=O)O)c3)c(=O)[nH]c12	broth dilution	–	ATCC25922	–	–	> 64 µg/mL
CCCCCCC/C=C/C(=O)N1C(=O)/C(=C(\O)c2ccc(O)cc2)C(=O)C1CC(C)C (stereo not drawn)	–	K12	K12	–	–	> 200 µg/mL
CC(NCCCN)c1cc2cc(Br)ccc2[nH]1 (stereo not drawn)	broth dilution	–	ATCC25922	–	–	128 µg/mL
N=C(N)c1ccc(OCCC(CCOc2ccc(C(=N)N)cc2)c2ccccc2)cc1 (stereo not drawn)	–	–	BW25113	–	–	> 200 µg/mL
CC(C)Oc1c(NC(=O)c2ccc(NC(=O)[C@H](CC(N)=O)NC(=O)c3ccc(NC(=O)c4ccc(C#N)c(Cl)c4)cc3)cc2)ccc(C(=O)Nc2ccc(C(=O)O)cc2)c1O	–	–	DSM1116	–	–	< 0.03 µg/mL
CC1=NN(CNc2ccc(C(=O)O)cc2)C(=O)C1=NNn1c(-c2ccccc2)nc2ccccc2c1=O	broth dilution	–	–	24 h	–	50.5 µM
CO[C@H]1O[C@H](COC(c2ccccc2)(c2ccccc2)c2ccccc2)[C@@H](OC(=O)c2ccc(C(C)(C)C)cc2)[C@H](OC(=O)c2ccc(C(C)(C)C)cc2)[C@H]1OC(=O)c1ccc(C(C)(C)C)cc1	broth dilution	–	–	–	–	1 µg/mL
CC1(C)S[C@@H]2[C@H](NC(=O)[C@H](N)c3ccccc3)C(=O)N2[C@H]1C(=O)O	broth dilution	–	MG1655	–	–	4 µg/mL
O=C(CCc1ccc(O)c(O)c1)NCCCCCCCC[P+](c1ccccc1)(c1ccccc1)c1ccccc1.[Br-]	broth dilution	–	ATCC25922	18 h	–	> 32 µg/mL
Cc1ccc(C)n1-c1ccc(-c2nnco2)cc1	broth dilution	–	ATCC10536	18 h	–	4 µg/mL
CC1=NN(CNC(=O)c2ccccn2)C(=O)C1=NNn1c(-c2ccccc2)nc2ccccc2c1=O	broth dilution	–	–	24 h	–	52 µM
N=C(N)c1ccc(OCc2ccc(-c3ccccc3)cc2COc2ccc(C(=N)N)cc2)cc1	–	–	BW25113	–	–	≥ 200 µg/mL
CC(C)Oc1c(NC(=O)c2ccc(NC(=O)[C@H](CC(N)=O)NC(=O)c3ccc(NC(=O)c4ccc([N+](=O)[O-])c(OC(C)C)c4O)cc3)cc2)ccc(C(=O)Nc2ccc(C(=O)O)cc2)c1O	–	–	DSM1116	–	–	> 64 µg/mL
C=CCn1c(-c2ccc(Cl)cc2)nc2ccc(C)cc21	broth dilution	–	ATCC25922	–	–	256 µg/mL
O=C(Nc1ccc2c(c1)OC(F)(F)O2)Nc1ccc(Cl)c(C(F)(F)F)c1	–	–	CFT073	–	–	> 100 µM
CSc1ccc(-c2nc3ccccc3[nH]2)cc1	broth dilution	–	ATCC25922	–	–	64 µg/mL
N=C(N)c1ccc(OCc2cc(COc3ccc(C(=N)N)cc3)cc(-c3ccccc3)c2)cc1	–	–	BW25113	–	–	≥ 100 µg/mL
CC(C)Oc1c(NC(=O)c2ccc(NC(=O)[C@H](CC(N)=O)NC(=O)c3ccc(NC(=O)c4ccc(C#N)cc4)cc3)cc2)ccc(C(=O)Nc2ccc(C(=O)O)cc2)c1O	–	–	ATCC25922	–	–	0.02 µg/mL
N=C(N)c1ccc(OCc2cc(Br)cc(COc3ccc(C(=N)N)cc3)c2)cc1	broth dilution	–	W3110	–	–	100 µg/mL
Clc1ccc(NCc2ccc(Oc3ccccn3)cc2)cc1	–	–	–	–	–	> 50 µg/mL
CC(C)Oc1c(NC(=O)c2ccc(NC(=O)[C@H](CC(N)=O)NC(=O)c3ccc(NC(=O)C(C)Oc4ccccc4)cc3)cc2)ccc(C(=O)Nc2ccc(C(=O)O)cc2)c1O (stereo partly drawn)	–	–	DSM1116	–	–	> 64 µg/mL
N=C(N)c1ccc(OCc2cccc(COc3ccc(C(=N)N)cc3)c2)cc1	broth dilution	–	BW25113	–	–	> 200 µg/mL
O=[N+]([O-])c1ccc(-c2nc3cccc(O)c3[nH]2)o1	broth dilution	–	ATTC25922	–	–	2 µg/mL
Cn1c(SCc2ccc(Cl)cc2)nnc1-c1cncc(C#Cc2ccccc2)c1	–	–	–	–	–	≥ 20 µg/mL
COc1c(C)c(OC(C)=O)c(C)c(O)c1C(=O)/C=C/c1ccccc1	broth dilution	–	ATCC25922	–	–	5000 µg/mL

Structure (SMILES)	method	cell line	strain	time	notes	MIC
Cc1ccc2nc(-c3cccnc3)[nH]c2c1	broth dilution	–	ATCC25922	–	–	128 µg/mL
Cc1ccc(C)n1-c1ccc(-c2nnc(S)s2)cc1	broth dilution	–	ATCC10536	18 h	–	2 µg/mL
CC(C)Oc1c(NC(=O)c2ccc(NC(=O)[C@H](CC(N)=O)NC(=O)c3ccc(NC(=O)c4ccc([N+](=O)[O-])cc4)cc3)cc2)ccc(C(=O)Nc2ccc(C(=O)O)c(F)c2)c1O	–	–	DSM1116	–	–	1 µg/mL
COc1ccc(NCc2ccc(Oc3ccccn3)cc2)cc1	–	–	–	–	–	> 25 µg/mL
CC1(C)S[C@@H]2[C@H](NC(=O)[C@H](N)c3ccccc3)C(=O)N2[C@H]1C(=O)O	broth dilution	–	ATCC25922	16 h	–	0.3 µg/mL
Cn1cc(NC(=O)C(CC(N)=O)NC(=O)c2ccc(NC(=O)c3ccc(C#N)cc3)cc2)cc1-c1nc2ccc(C(=O)Nc3ccc(C(=O)O)cc3)c(O)c2[nH]1 (stereo not drawn)	–	–	DSM1116	–	–	> 64 µg/mL
CO[C@H]1/C=C/O[C@@]2(C)Oc3c(C)c(O)c4c(O)c(c(/C=N/N5CCN(C)CC5)c(O)c4c3C2=O)NC(=O)/C(C)=C\C=C\[C@H](C)[C@H](O)[C@@H](C)[C@@H](O)[C@@H](C)[C@H](OC(C)=O)[C@@H]1C	–	–	ATCC25922	–	–	4 µg/mL
CC(C)Oc1c(NC(=O)c2ccc(NC(=O)[C@H](CC(N)=O)NC(=O)c3ccc(NC(=O)c4ccc(NC(=O)c5ccc([N+](=O)[O-])cc5)cc4)cc3)cc2)ccc(C(=O)Nc2ccc(C(=O)O)cc2)c1O	–	–	DSM1116	–	–	0.5 µg/mL
CCn1cc(C(=O)O)c(=O)c2cc(F)c(N3CCNCC3)cc21	broth dilution	ATCC 8739	ATCC8739	–	–	1 µM
C=CCn1c(-c2ccc([N+](=O)[O-])cc2)nc2ccccc21	broth dilution	–	ATCC25922	–	–	64 µg/mL
N=C(N)c1cccc(OCCCCCOc2cccc(C(=N)N)c2)c1	–	–	BW25113	–	–	> 200 µg/mL
Cc1ccc2nc(-c3ccccc3Cl)[nH]c2c1	broth dilution	–	ATCC25922	–	–	64 µg/mL
COc1c(C)c(OC(C)=O)c(C)c(OC(C)=O)c1C(=O)/C=C/c1ccccc1	broth dilution	–	ATCC25922	–	–	5000 µg/mL
Cc1c(CN(C)C(=O)/C=C/c2cnc3c(c2)CC(CCN)C(=O)N3)oc2ccccc12.Cl (stereo not drawn)	broth dilution	–	BAA2471	–	clinical isolate	4 µg/mL
C=CCn1c(-c2ccc([N+](=O)[O-])cc2)nc2ccc(C)cc21	broth dilution	–	ATCC25922	–	–	64 µg/mL
Cc1ccc(C)n1-c1ccc(-c2nnc(-c3ccccc3[N+](=O)[O-])[nH]2)cc1	broth dilution	–	ATCC10536	18 h	–	250 µg/mL
C=CCOc1c(C)c(O)c(C(=O)/C=C/c2ccccc2)c(OC)c1C	broth dilution	–	ATCC25922	–	–	5000 µg/mL
Brc1cccc(NCc2ccc(Oc3ccccn3)cc2)c1	–	–	–	–	–	> 50 µg/mL
N=C(N)c1ccc(OCCCCCOc2ccc(C(=N)N)cc2)cc1	broth dilution	–	ATCC25922	–	–	200 µg/mL
C/C(O)=C1\C(=O)C(CC(C)C)N(C(=O)CCCCCc2ccccc2)C1=O (stereo not drawn)	–	K12	K12	–	–	> 200 µg/mL
CC(C)Oc1c(NC(=O)c2ccc(NC(=O)[C@H](CC(N)=O)NC(=O)c3ccc(NC(=O)c4ccc(C5(C(F)(F)F)N=N5)cc4)cc3)cc2)ccc(C(=O)Nc2ccc(C(=O)O)cc2)c1O	–	–	DSM1116	–	–	16 µg/mL
O=C(CCCCCC[P+](c1ccccc1)(c1ccccc1)c1ccccc1)Nc1cc(O)c(O)c(O)c1.[Br-]	broth dilution	–	ATCC25922	18 h	–	> 32 µg/mL
Cc1ccc2nc(-c3ccncc3)[nH]c2c1	broth dilution	–	ATCC25922	–	–	64 µg/mL
C[C@H]1[C@H](NC(=O)/C(=N\OC(C)(C)C(=O)O)c2csc(N)n2)C(=O)N1S(=O)(=O)O	agar dilution	–	ATCC25	–	–	0.06 µg/mL
Cc1ccc2nc(-c3cccc(O)c3)[nH]c2c1	broth dilution	–	ATCC25922	–	–	64 µg/mL
N=C(N)c1ccc(OCc2ccccc2COc2ccc(C(=N)N)cc2)cc1	broth dilution	–	BW25113	–	–	> 200 µg/mL
CCCCCCC/C=C/C(=O)N1CC(=O)/C(=C(\C)O)C1=O	–	K12	K12	–	–	> 200 µg/mL
